Assay results as given in PubChem BioAssay AID2369 (The Scripps Research Institute Molecular Screening Center, 2010).
Activity calls are given as the source filed them. No rule for the calls is given here.

biological target: Protein phosphatase methylesterase 1 (Mus musculus) (UniProt Q8BVQ5); assay: endogenous mouse PME-1 inhibition by ABPP, late-stage follow-up, orthogonal assay for PME-1 inhibitor project, cell lysate, mouse brain cytosol, FP-rhodamine, in-gel fluorescence (AID 2369); settings: band fluorescence, at 20 µM, hits give high values
Summary of the method: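 System: native PME-1, mouse brain cytosol / Quantity: cytosol, 2 mg/mL / Reagent: FP-rhodamine probe, 75 nM / Compound: 20 µM single dose / Times: compound pre-incubation 30 min at 25 °C, probe labeling 45 min / Measured by: in-gel fluorescence scanning of probe-labeled bands / Evaluation: percent PME-1 inhibition from integrated band optical density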

Protein phosphatase methylesterase 1 (Mus musculus), sequence (Q8BVQ5 whole entry, looked up): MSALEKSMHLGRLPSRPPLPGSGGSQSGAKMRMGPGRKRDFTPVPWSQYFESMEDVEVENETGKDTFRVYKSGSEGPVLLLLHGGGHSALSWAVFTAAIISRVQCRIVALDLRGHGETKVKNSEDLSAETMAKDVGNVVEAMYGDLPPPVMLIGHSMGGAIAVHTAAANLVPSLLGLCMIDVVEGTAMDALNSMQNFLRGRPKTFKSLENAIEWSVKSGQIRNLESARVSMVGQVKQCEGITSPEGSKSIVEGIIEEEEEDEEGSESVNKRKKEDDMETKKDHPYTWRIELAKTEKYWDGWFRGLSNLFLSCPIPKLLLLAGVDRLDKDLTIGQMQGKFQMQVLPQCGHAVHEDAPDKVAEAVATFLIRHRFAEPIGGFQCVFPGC

**Q.** How did the inhibition turn out when `Cc1cc(C)c(/C=C(\C#N)S(=O)(=O)c2ccccc2)[nH]1` was run?
**A.** 0% (inactive)

**Q.** `N#C/C(=C\c1cccn1S(=O)(=O)c1cccc(C(=O)O)c1)S(=O)(=O)c1ccc(F)cc1` was tested. Which inhibition did it give?
**A.** 60% (inactive)

**Q.** For `CS(=O)(=O)/C(C#N)=C/c1cccn1-c1ccc(C(F)(F)F)cc1`, which inhibition is on record?
**A.** 0% (inactive)

**Q.** `CCSc1ncc(/C=C(/C#N)S(C)(=O)=O)n1C` was tested. Which inhibition did it give?
**A.** 0% (inactive)

**Q.** Which inhibition does the source give for `COc1cccc(S(=O)(=O)n2cccc2/C=C(\C#N)S(=O)(=O)c2ccc(F)cc2)c1` here?
**A.** 60% (inactive)

**Q.** How did the inhibition turn out when `N#C/C(=C\c1cccn1S(=O)(=O)c1cccc(Cl)c1)S(=O)(=O)c1ccc(F)cc1` was run?
**A.** 80%

**Q.** `N#C/C(=C\c1cccn1S(=O)(=O)c1cccc(C#N)c1)S(=O)(=O)c1ccc(Br)cc1` was tested. Which inhibition did it give?
**A.** 70%

**Q.** With `Cc1cc(C)n(-c2ccc(-n3cccc3/C=C(\C#N)S(C)(=O)=O)cc2)n1` as the molecule, how does the inhibition read?
**A.** 0% (inactive)

**Q.** For `N#C/C(=C\c1cccn1S(=O)(=O)c1cccc(C#N)c1)S(=O)(=O)c1ccc(Cl)cc1`, which inhibition is on record?
**A.** 85%

**Q.** `Cc1ccc(-n2cccc2/C=C(\C#N)S(C)(=O)=O)c([N+](=O)[O-])c1` was tested. Which inhibition did it give?
**A.** 0% (inactive)

**Q.** How did the inhibition turn out when `CS(=O)(=O)/C(C#N)=C\c1cnc(S(=O)(=O)c2ccccc2)s1` was run?
**A.** 0% (inactive)

**Q.** Which inhibition does the source give for `N#C/C(=C\c1cccn1-c1ccc(Cl)cc1)S(=O)(=O)c1ccccc1` here?
**A.** 0% (inactive)

**Q.** Which inhibition does the source give for `N#C/C(=C\c1cccn1-c1cc(Cl)cc(Cl)c1)S(=O)(=O)c1ccccc1` here?
**A.** 0% (inactive)

**Q.** For `COc1ccc2[nH]c(/C=C(\C#N)S(C)(=O)=O)cc2c1`, which inhibition is on record?
**A.** 0% (inactive)

**Q.** How did the inhibition turn out when `Cc1cc(C)n(-c2ccc(-n3cccc3/C=C(/C#N)S(=O)(=O)c3ccccc3)cc2)n1` was run?
**A.** 0% (inactive)

**Q.** `N#C/C(=C\c1cccn1S(=O)(=O)c1cccc([N+](=O)[O-])c1)S(=O)(=O)c1ccc(F)cc1` was tested. Which inhibition did it give?
**A.** 90%

**Q.** With `CS(=O)(=O)/C(C#N)=C\c1ccc(-n2cc(/C=C(/C#N)S(C)(=O)=O)c3ccccc32)cc1` as the molecule, how does the inhibition read?
**A.** 0% (inactive)

**Q.** `CS(=O)(=O)/C(C#N)=C/c1cn(Cc2cnc(Cl)s2)c2ccccc12` was tested. Which inhibition did it give?
**A.** 0% (inactive)

**Q.** `Cc1ccc(-c2nc3sccn3c2/C=C(\C#N)S(C)(=O)=O)cc1` was tested. Which inhibition did it give?
**A.** 0% (inactive)

**Q.** With `COC(=O)c1[nH]c2ccccc2c1/C=C(\C#N)S(C)(=O)=O` as the molecule, how does the inhibition read?
**A.** 0% (inactive)

**Q.** For `N#C/C(=C\c1cccn1-c1ccc(OC(F)(F)F)cc1)S(=O)(=O)c1ccccc1`, which inhibition is on record?
**A.** 0% (inactive)

**Q.** With `CS(=O)(=O)/C(C#N)=C/c1cccn1-c1ccc(OC(F)(F)F)cc1` as the molecule, how does the inhibition read?
**A.** 0% (inactive)

**Q.** How did the inhibition turn out when `N#C/C(=C\c1cccn1S(=O)(=O)c1cccc(OC(F)(F)F)c1)S(=O)(=O)c1ccc(F)cc1` was run?
**A.** 75%
